# In publication PMC5148661 (ACS infectious diseases, 2016):
# “And” between values parts separate entries of the source, which are not always exact repeats. Equal entries are not always repeated.
# Assays:
# P. vivax DHODH = P. vivax DHODH (Plasmodium vivax, UniProt A5K1N1); test: DHODH inhibition, DCIP-based assay; format: biochemical
# [1] = kinetic solubility in pH 6.5 buffer; format: physicochemical; details: aqueous buffer pH 6.5, pH 6.5
# [2] = pharmacokinetics after IV and oral dosing; format: in vivo, dogs; details: dog, plasma, 1 mg/kg
# Summary of the method: (§1)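 Single IV and oral doses were given. Mice and rats received about 2 mg/kg IV and 5–50 mg/kg orally, with blood sampled over 30–48 h from 2 mice per time point or 2 rats. Dogs received 1 mg/kg by each route (n=3). Plasma was separated by centrifugation and assayed by LC/MS, and parameters were derived non-compartmentally.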
# [3] = test system: P. falciparum Dd2 isolates selected for resistance to DSM265; test: activity on DSM265-selected resistant lines; format: cell-based; details: G181C PfDHODH mutant line and 3-fold DHODH gene amplification line
# Mouse DHODH = Mouse DHODH (Mus musculus, UniProt O35435); test: DHODH inhibition, DCIP-based assay; format: biochemical
# Sequence of Mouse DHODH (O35435 whole entry): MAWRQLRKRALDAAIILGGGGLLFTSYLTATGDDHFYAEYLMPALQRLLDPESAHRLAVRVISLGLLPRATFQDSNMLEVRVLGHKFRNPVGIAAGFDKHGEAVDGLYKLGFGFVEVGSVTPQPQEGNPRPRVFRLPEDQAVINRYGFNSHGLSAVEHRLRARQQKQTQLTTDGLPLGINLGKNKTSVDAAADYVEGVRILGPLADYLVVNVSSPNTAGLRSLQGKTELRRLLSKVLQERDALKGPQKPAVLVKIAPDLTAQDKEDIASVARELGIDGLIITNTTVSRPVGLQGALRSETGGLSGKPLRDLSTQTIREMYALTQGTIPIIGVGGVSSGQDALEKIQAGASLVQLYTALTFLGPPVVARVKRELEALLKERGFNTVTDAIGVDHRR
# [4] = rat 7-day exploratory toxicity study; format: in vivo; details: rat 7-day exploratory toxicity study (data not shown)
# [5] = metabolic stability in liver microsomes; format: in vitro ADME; details: human
# Na_V1.5 channel = Na_V1.5 channel (Homo sapiens, UniProt Q14524); test: Na_V1.5 channel assay; format: cell-based
# Sequence of Na_V1.5 channel (Q14524 whole entry): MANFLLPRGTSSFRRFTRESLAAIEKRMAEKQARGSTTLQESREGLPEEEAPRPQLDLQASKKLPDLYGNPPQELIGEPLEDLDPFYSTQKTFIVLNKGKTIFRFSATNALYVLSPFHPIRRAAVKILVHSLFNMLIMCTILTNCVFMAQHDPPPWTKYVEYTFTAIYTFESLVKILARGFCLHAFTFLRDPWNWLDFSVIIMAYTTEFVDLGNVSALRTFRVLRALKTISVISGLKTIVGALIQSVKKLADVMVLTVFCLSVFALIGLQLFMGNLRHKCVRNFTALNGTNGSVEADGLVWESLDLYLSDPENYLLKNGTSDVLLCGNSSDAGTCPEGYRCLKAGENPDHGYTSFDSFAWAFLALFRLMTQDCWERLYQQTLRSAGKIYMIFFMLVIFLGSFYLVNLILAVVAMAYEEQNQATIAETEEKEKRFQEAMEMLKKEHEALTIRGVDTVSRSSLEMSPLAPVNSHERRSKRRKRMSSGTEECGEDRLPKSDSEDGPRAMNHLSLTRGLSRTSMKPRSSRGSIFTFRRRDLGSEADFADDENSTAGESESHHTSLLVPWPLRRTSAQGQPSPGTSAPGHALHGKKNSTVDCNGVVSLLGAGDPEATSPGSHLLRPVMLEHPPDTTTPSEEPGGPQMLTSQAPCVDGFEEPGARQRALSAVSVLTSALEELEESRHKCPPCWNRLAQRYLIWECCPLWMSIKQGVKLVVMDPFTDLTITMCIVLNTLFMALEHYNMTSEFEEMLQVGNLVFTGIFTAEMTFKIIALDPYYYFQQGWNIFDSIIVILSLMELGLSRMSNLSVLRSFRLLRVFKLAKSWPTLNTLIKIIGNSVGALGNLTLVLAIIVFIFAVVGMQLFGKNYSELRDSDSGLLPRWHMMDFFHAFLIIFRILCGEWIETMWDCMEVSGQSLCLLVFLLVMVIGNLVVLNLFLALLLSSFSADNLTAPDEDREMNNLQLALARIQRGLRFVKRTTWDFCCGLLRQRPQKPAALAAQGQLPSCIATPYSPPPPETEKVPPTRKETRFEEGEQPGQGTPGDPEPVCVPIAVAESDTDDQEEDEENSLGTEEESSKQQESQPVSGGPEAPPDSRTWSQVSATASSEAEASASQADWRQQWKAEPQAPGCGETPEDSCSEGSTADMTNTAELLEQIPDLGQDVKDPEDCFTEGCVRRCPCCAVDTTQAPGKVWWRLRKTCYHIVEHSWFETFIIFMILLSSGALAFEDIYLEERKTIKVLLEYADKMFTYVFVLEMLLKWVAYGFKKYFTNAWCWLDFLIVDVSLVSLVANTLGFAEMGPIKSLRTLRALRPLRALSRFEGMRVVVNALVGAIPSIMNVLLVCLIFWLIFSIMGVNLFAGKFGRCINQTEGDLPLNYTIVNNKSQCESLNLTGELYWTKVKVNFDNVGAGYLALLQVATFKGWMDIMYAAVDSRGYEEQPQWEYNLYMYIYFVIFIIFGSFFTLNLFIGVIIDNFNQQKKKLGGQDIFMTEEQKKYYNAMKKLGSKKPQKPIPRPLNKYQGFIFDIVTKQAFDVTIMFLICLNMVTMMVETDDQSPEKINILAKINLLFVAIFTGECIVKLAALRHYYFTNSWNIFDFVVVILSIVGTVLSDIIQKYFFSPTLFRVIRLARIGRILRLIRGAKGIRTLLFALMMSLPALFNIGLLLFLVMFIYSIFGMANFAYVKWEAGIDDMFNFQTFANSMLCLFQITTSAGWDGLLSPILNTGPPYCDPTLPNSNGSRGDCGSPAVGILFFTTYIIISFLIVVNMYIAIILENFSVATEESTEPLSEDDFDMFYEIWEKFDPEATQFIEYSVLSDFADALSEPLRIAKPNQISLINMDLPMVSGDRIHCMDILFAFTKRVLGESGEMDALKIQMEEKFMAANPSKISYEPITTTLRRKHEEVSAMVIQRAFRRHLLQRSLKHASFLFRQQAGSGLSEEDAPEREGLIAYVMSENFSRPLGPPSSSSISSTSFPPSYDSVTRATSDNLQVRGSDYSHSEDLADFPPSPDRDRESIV
# Summary of the method: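 Channel activity measured by IonWorks automated patch-clamp electrophysiology at a contract lab.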
# [6] = cytotoxicity against a human cell line; format: cell-based; details: human, HepG2 cells
# Human HepG2 cells = test: cytotoxicity against a human cell line; format: cell-based
# [7] = metabolic stability in liver microsomes; format: in vitro ADME; details: rat
# physchem = format: physicochemical
# Dog DHODH = Dog DHODH (Canis lupus familiaris, UniProt A0A8I3MWX2); test: DHODH inhibition, DCIP-based assay; format: biochemical
# Sequence of Dog DHODH (A0A8I3MWX2 1-406): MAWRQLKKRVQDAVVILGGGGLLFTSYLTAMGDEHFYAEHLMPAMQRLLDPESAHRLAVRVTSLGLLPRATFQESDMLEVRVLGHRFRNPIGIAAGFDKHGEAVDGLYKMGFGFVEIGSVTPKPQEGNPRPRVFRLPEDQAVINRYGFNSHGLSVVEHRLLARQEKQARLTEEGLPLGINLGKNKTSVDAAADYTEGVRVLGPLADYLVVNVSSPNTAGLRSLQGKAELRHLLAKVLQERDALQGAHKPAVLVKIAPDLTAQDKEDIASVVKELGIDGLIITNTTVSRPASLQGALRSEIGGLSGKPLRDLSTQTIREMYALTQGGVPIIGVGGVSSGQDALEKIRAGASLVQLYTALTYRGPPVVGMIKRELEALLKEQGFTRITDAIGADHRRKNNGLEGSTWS
# hERG channel = hERG channel (Homo sapiens, UniProt Q12809); test: hERG channel patch clamp; format: cell-based; details: for IC50: hERG IC50, partial dose response curve
# Sequence of hERG channel (Q12809 whole entry): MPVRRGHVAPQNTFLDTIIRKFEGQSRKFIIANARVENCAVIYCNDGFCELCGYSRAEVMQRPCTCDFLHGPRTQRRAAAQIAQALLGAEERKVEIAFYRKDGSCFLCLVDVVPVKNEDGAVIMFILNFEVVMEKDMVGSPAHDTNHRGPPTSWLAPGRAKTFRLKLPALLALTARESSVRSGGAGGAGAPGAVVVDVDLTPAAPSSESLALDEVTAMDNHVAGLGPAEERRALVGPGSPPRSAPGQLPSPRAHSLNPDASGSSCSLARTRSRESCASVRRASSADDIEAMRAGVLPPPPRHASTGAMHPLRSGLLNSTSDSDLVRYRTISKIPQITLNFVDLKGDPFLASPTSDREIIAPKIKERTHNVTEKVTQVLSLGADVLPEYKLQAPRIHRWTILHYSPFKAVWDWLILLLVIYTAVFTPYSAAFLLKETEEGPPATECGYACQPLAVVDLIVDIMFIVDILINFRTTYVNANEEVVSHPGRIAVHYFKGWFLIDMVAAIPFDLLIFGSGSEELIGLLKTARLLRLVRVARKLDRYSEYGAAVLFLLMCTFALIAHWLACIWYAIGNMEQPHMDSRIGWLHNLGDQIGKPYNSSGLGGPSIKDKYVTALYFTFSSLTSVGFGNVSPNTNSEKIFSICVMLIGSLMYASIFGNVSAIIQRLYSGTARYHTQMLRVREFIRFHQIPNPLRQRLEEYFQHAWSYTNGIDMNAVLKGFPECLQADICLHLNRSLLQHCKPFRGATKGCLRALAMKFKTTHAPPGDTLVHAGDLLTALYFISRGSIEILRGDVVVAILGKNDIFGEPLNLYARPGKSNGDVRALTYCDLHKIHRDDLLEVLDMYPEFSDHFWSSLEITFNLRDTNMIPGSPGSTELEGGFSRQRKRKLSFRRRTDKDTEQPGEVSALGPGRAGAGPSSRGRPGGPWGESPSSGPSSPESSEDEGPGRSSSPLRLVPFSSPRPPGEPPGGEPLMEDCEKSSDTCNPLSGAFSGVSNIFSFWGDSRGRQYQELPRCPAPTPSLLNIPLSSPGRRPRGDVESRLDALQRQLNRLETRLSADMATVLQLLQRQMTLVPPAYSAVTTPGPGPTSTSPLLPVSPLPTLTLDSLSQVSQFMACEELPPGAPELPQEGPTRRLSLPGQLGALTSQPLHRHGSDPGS
# Summary of the method: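 hERG current measured by IonWorks automated patch-clamp electrophysiology at a contract lab. Top concentration tested was 33 μM.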
# [8] = pharmacokinetics after IV and oral dosing; format: in vivo, rats
# Summary of the method: as §1
# Sequence of P. vivax DHODH (A5K1N1 160-572): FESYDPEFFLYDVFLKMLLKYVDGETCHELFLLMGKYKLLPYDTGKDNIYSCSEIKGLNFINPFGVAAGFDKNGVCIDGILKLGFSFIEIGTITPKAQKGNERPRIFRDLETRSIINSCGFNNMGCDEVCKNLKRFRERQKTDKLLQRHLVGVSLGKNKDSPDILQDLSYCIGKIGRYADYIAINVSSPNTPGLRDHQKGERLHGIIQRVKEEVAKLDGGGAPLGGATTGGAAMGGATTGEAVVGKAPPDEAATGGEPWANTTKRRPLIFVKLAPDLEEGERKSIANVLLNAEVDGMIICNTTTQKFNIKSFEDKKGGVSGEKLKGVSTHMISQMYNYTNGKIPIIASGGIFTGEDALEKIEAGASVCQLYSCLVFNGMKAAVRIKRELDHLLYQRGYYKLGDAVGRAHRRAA
smiles,measurement,setting,value
"Cc1cc(Nc2ccc(C(F)(F)F)nc2)n2nc(C(C)(F)F)nc2n1 [DSM421, 2-(1,1-Difluoroethyl)-5-methyl-N-(6-(trifluoromethyl)pyridin-3-yl)-[1,2,4]triazolo[1,5-a]pyrimidin-7-amine]",IC50,P. vivax DHODH,0.094 µM
same,fold lower activity (higher IC50) on P. vivax DHODH than PfDHODH,P. vivax DHODH,2 fold
same,solubility kinetic,[1],> 100 µg/mL
same,half-life,[2],15 to 18 h
same,CLint scaled,[2]; intravenous,4.5 mL/min/kg
same,Vd,[2]; iv,0.8 L/kg
same,clearance,[2]; iv,0.5 mL/min/kg
same,Tmax,[2]; po,4 h
same,bioavailability,[2]; po,~100%
same,cross resistance on DSM265-resistant Dd2 lines,[3],shares cross resistance with DSM265
same,IC50,Mouse DHODH,18 µM
same,fold reduction of inhibitory activity in comparison to DSM265,Mouse DHODH; rodent (mouse) enzyme,10 fold
same,tolerability,[4],well tolerated
same,microsomal CLint at 1 μM,[5],< 7 µL/min/mg
same,activity on Na_V1.5 channel,Na_V1.5 channel,no activity
same,EC50,[6],> 50 µM
same,selectivity window HepG2 over activity against P. falciparum,Human HepG2 cells,600-5000 fold
same,microsomal CLint at 1 μM,[7],< 7 µL/min/mg
same,logD,"physchem; pH 7.4, measured Log D7.4, text (Table S6)",2.36
same,measured Log D7.4,physchem; text (Table S6),2.4
same,IC50,Dog DHODH,35 µM
same,fold reduction of inhibitory activity in comparison to DSM265,Dog DHODH; dog enzyme,2.2 fold
same,concentration giving 20% hERG inhibition,hERG channel,~ 10 μM and 3.6 μg/mL
same,IC50,hERG channel,26.2 µM
same,IC50,hERG channel; maximum concentration 33 μM,26.2 µM
same,half-life,"[8]; rat, plasma",~5 h
same,Vd,"[8]; rat, plasma, iv, 2 mg/kg",0.8 L/kg
same,clearance,"[8]; rat, plasma, iv, 2 mg/kg",2.4 mL/min/kg
same,Tmax,"[8]; rat, plasma, po",1.8 to 7.5 h
same,bioavailability,"[8]; rat, plasma, po, 4.3 mg/kg",~80%
same,fold increase of plasma AUC,"[8]; rats, oral 4.3 to 53.7 mg/kg, for a 12-fold increase in dose",31 fold
